Laboratory results as given in article PMC9924099 (Journal of medicinal chemistry, 2021).
Read-outs that look alike come from different tables or passages of the source.

How the values were obtained:
[1] = test system: p53^R273H MDA-MB-468 cells; assay: qRT-PCR gene expression; format: cell-based, human; details: for expression of MDM2 / expression of canonical p53 targets p21 and NOXA: MDA-MB-468, 6 μM; for expression of canonical p53 targets p21 and NOXA: 4 h; for p53 mRNA levels: MDA-MB-468, 4 h
Outline: (§1)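 Cells were exposed to 6 μM test compound or DMSO for 4 h. RNA was extracted and reverse-transcribed, and transcripts were quantified by TaqMan qRT-PCR normalised to GAPDH. Values are means with SD from triplicates of repeated experiments.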

[2] = test system: p53^R273H MDA-MB-468 cells; assay: Annexin V staining; format: cell-based, human; details: MDA-MB-468, 6 μM or 12 μM; for increase in Annexin V stained cells compared to DMSO: 24 h
[3] = test system: p53^R280K MDA-MB-231 cells; assay: Annexin V staining; format: cell-based, human; details: MDA-MB-231, 6 μM or 12 μM, 24 h
[4] = test system: caspase 3 and PARP1 in WT p53 MCF-7 cells; assay: Western blot of caspase 3 and PARP1; format: cell-based, human; details: MCF-7 (caspase 3-deficient), 24 h
Outline: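 MCF-7 cells were treated with test compound or DMSO for 24 h and lysed on ice for 30 min (20 mM Tris-Cl pH 8.0, 137 mM NaCl, 10% glycerol, 1% NP-40, 2 mM EDTA, protease inhibitors). Lysates were cleared at 18,500 × g. 100 μg lysate was run on 4–12% SDS-PAGE, transferred to PVDF and probed with anti-PARP and anti-caspase 3 (1:1000), HRP secondary and ECL. GAPDH served as loading control.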

[5] = test system: p53^R273H MDA-MB-468 cells; assay: WST-1 cell proliferation assay; format: cell-based, human; details: Homo sapiens, read-out: IC50, inhibition of cell proliferation
[6] = test system: p53^R280K MDA-MB-231 cells; assay: WST-1 cell proliferation assay; format: cell-based, human; details: for IC50: Homo sapiens, read-out: IC50, inhibition of cell proliferation
[7] = test system: WT p53 MCF-7 cells; assay: Annexin V staining; format: cell-based, human; details: MCF-7, 24 h
Outline: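 After 24 h exposure to test compound or DMSO, MCF-7 cells (RPMI 1640, 10% FBS, 1% penicillin/streptomycin, 1% L-glutamine) were scraped, PBS-washed and taken up in Annexin V binding buffer. They were stained with fluorochrome-conjugated Annexin V for 15 min at RT in the dark, then PI staining solution was added. Flow cytometry read-out; % Annexin V-positive cells expressed relative to DMSO.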

[8] = molecular target: p53^R273H in MDA-MB-468 cells (Homo sapiens, UniProt P04637, R273H); assay: Western blot of p53 expression; format: cell-based; details: MDA-MB-468, 6 μM or 12 μM, 24 h
Outline: (§2)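 Cells were treated 24 h with 6 μM or 12 μM test compound or DMSO and lysed in NP-40/Tris-Cl pH 8.0 buffer with protease inhibitors. Load on 4–12% SDS-PAGE was 20 μg for MDA-MB-231 and MDA-MB-468 or 50 μg for MCF-7. After PVDF transfer, blots were probed with p53 DO-1 antibody, reprobed for GAPDH as loading control and developed by ECL.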

[9] = test system: mammary epithelial cells (MCF10A); assay: Proliferation of normal cells; format: cell-based, human
[10] = test system: colon cells (CCD841); assay: Proliferation of normal cells; format: cell-based, human
[11] = test system: caspase 3 and PARP1 in p53^R273H MDA-MB-468 cells; assay: Western blot of caspase 3 and PARP1; format: cell-based, human; details: MDA-MB-468, 24 h
Outline: (§3)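 Cells grown in RPMI 1640 with 10% FBS, 1% penicillin/streptomycin and 1% L-glutamine, then given test compound or DMSO control for 24 h. Lysed 30 min on ice in Tris-Cl pH 8.0/NaCl/glycerol/NP-40/EDTA buffer with protease inhibitors, then cleared. 100 μg lysate run on 4-12% SDS-PAGE, transferred to PVDF, probed with anti-PARP and anti-caspase 3 (1:1000 each). ECL detection.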

[12] = molecular target: WT p53 in MCF-7 cells (Homo sapiens, UniProt P04637); assay: Western blot of p53 expression; format: cell-based; details: MCF-7, 6 μM or 12 μM, 24 h
Outline: as §2

[13] = test system: p53^R280K MDA-MB-231 cells; assay: qRT-PCR gene expression; format: cell-based, human; details: for expression of canonical p53 targets p21 and NOXA: MDA-MB-231, 6 μM, 4 h; for p53 mRNA levels: MDA-MB-231, 4 h
Outline: as §1

[14] = test system: WT p53 MCF-7 cells; assay: qRT-PCR gene expression; format: cell-based, human; details: for expression of MDM2 / expression of canonical p53 targets p21 and NOXA: MCF-7, 6 μM; for expression of canonical p53 targets p21 and NOXA: 4 h; for p53 mRNA level: MCF-7, 4 h
Outline: as §1

[15] = test system: caspase 3 and PARP1 in p53^R280K MDA-MB-231 cells; assay: Western blot of caspase 3 and PARP1; format: cell-based, human; details: MDA-MB-231, 24 h
Outline: as §3

[16] = molecular target: p53^R280K in MDA-MB-231 cells (Homo sapiens, UniProt P04637, R280K); assay: Western blot of p53 expression; format: cell-based; details: MDA-MB-231, 6 μM or 12 μM, 24 h
Outline: as §2

[17] = test system: ATM in MDA-MB-468 cells; assay: Western blot of pATM S1981; format: cell-based, human; details: MDA-MB-468, 6 μM, 24 h
Outline: (§4)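 Cells were treated 24 h with 6 μM test compound or DMSO and lysed in NP-40 buffer; 250 μg lysate was run on 4–12% SDS-PAGE and transferred to PVDF. Probing used anti-pATM Ser1981 (1:500) with HRP anti-mouse IgG (1:1000) and ECL detection, then reprobing with anti-GAPDH (1:5000). Experiments were done in triplicate.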

[18] = test system: WT p53 MCF-7 cells; assay: WST-1 cell proliferation assay; format: cell-based, human; details: MCF-7, 24 h or 72 h; compared to mutant p53 cells
Outline: (§5)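 WST-1 assay. Test compound in DMSO was added to cells at 40,000 cells/ml, giving 1% DMSO final, and plated at 4,000 cells/well in duplicate; medium-only wells served as background. Incubation was 24 h or 72 h at 37 °C, then WST-1 for 2 h and OD450 read. Proliferation is expressed as % of DMSO control; triplicate experiments. MCF-7 grown in RPMI 1640, MDA-MB-436 in DMEM.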

[19] = test system: ATM in MDA-MB-231 cells; assay: Western blot of pATM S1981; format: cell-based, human; details: MDA-MB-231, 6 μM, 24 h
Outline: as §4

[20] = test system: p53 null MDA-MB-436 cells; assay: WST-1 cell proliferation assay; format: cell-based, human; details: MDA-MB-436, 24 h and 72 h; compared to MDA-MB-231 or MDA-MB-468
Outline: as §5

[21] = test system: ATM in WT p53 MCF-7 cells; assay: Western blot of pATM S1981; format: cell-based, human; details: MCF-7, 6 μM, 24 h
Outline: as §4

[22] = test system: p53^R280K MDA-MB-231 cells; assay: Flow-cytometric cell cycle analysis; format: cell-based, human; details: MDA-MB-231, 6 μM, 24 h; DMSO 42.9%
[23] = test system: p53 knockdown MDA-MB-468 cells; assay: WST-1 proliferation after p53 siRNA knockdown; format: cell-based, human; details: p53 siRNA MDA-MB-468 vs NS siRNA cells
Outline: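 MDA-MB-468 cells at 50–60% confluence received p53 SMARTpool siRNA or non-specific siRNA (0.430 nmol with Lipofectamine 2000 in Opti-MEM, 5 h), with a second transfection 24 h later. At 72 h after the first transfection, cells were treated with test compound or DMSO. Proliferation was then measured by WST-1 as % of DMSO.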

[24] = Log P determination; format: physicochemical; details: octanol/sodium phosphate buffer (pH 7.4)
[25] = human, in vivo; cited from earlier work

Structure (SMILES): [Se]=C=NCCC12CC3CC(CC(C3)C1)C2 [Ad-ISeC 14, 1-Isoselenocyanato-2-(adamantan-1-yl)ethane]
- expression of MDM2 [1]: statistically significant elevation of MDM2
- expression of canonical p53 targets p21 and NOXA [1]: significantly enhanced the levels of p21 and NOXA
- p53 mRNA levels [1]: remained unchanged
- level of apoptosis compared to Ad-ITC 5 [2]: > 2 fold
- increase in Annexin V stained cells compared to DMSO [2]: enhanced the apoptotic potential
- increase in Annexin V stained cells compared to DMSO [3]: enhanced the apoptotic potential
- levels of uncleaved PARP1 and cleaved-PARP1 [4]: did not detect any significant change
- IC50 ([5]; MDA-MB-468, 24 h): 6 to 12 µM
- IC50 ([5]; MDA-MB-468, 72 h): 6 to 12 µM
- IC50 ([6]; MDA-MB-231, 24 h): 6 to 12 µM
- IC50 ([6]; MDA-MB-231, 72 h): 6 to 12 µM
- increase in Annexin V stained cells compared to DMSO [7]: not in MCF-7 cells
- mutant p53 expression (western blot) [8]: significant reduction in mutant p53 expression
- IC50 compared with mutant p53 tumor cells (in words) ([9]; MCF10A normal cells vs MDA-MB-231 and MDA-MB-468): significantly higher
- IC50 compared with mutant p53 tumor cells (in words) ([10]; CCD841 normal cells vs MDA-MB-231 and MDA-MB-468): significantly higher
- levels of uncleaved caspase 3, uncleaved PARP1 and cleaved-PARP1 [11]: decrease in the levels of uncleaved caspase 3 and PARP-1 and an increase in the levels of cleaved-PARP1 fragment
- WT p53 expression (western blot) [12]: marginally elevated
- expression of canonical p53 targets p21 and NOXA [13]: significantly enhanced the levels of p21 and NOXA
- p53 mRNA levels [13]: remained unchanged
- expression of MDM2 [14]: statistically significant elevation of MDM2
- expression of canonical p53 targets p21 and NOXA [14]: significant increase in the expression levels
- p53 mRNA level [14]: increase in the p53 mRNA level
- levels of uncleaved caspase 3, uncleaved PARP1 and cleaved-PARP1 [15]: decrease in the levels of uncleaved caspase 3 and PARP-1 and an increase in the levels of cleaved-PARP1 fragment
- mutant p53 expression (western blot) [16]: significant reduction in mutant p53 expression

Structure (SMILES): S=C=NCCCC12CC3CC(CC(C3)C1)C2 [Ad-ITC 6, 1-Isothiocyanato-3-(adamantan-1-yl)propane]
- expression of MDM2 [1]: enhanced the expression of MDM2
- expression of canonical p53 targets p21 and NOXA [1]: enhanced the expression of the canonical p53 targets p21 and NOXA
- p53 mRNA levels [1]: remained unchanged
- increase in Annexin V stained cells compared to DMSO [2]: 2.0-5.1 fold
- phosphorylation of ATM at S1981 [17]: phosphorylation of ATM at S1981
- inhibition of cell proliferation / sensitivity (in words) [18]: remarkably less sensitive
- increase in Annexin V stained cells compared to DMSO [3]: 2.0-5.1 fold
- levels of uncleaved PARP1 and cleaved-PARP1 [4]: did not detect any significant decrease in the levels of uncleaved PARP1 or accumulation of cleaved-PARP1 fragments
- IC50 ([5]; MDA-MB-468, 24 h): 12 to 24 µM
- IC50 ([5]; MDA-MB-468, 72 h): 12 to 24 µM
- IC50 ([6]; MDA-MB-231, 24 h): 12 to 24 µM
- IC50 ([6]; MDA-MB-231, 72 h): 12 to 24 µM
- inhibition of cell proliferation (in words) ([6]; MDA-MB-231, 24 h or 72 h): dose-dependent activity
- phosphorylation of ATM at S1981 [19]: phosphorylation of ATM at S1981
- increase in Annexin V stained cells compared to DMSO [7]: did not display any significant increase
- mutant p53 expression (western blot) [8]: differential decrease in the expression of mutant p53
- IC50 compared with mutant p53 tumor cells (in words) [9]: significantly higher
- sensitivity of cell proliferation (in words) [20]: significantly reduced sensitivity
- IC50 compared with mutant p53 tumor cells (in words) [10]: significantly higher
- pATM-S1981 [21]: absent
- levels of uncleaved caspase 3, uncleaved PARP1 and cleaved-PARP1 [11]: significant decrease in the levels of uncleaved caspase 3 and PARP1
- cells in G1 phase [22]: 48.2%
- WT p53 expression (western blot) [12]: did not decrease WT p53 expression
- expression of canonical p53 targets p21 and NOXA [13]: enhanced the expression of the canonical p53 targets p21 and NOXA
- p53 mRNA levels [13]: remained unchanged
- expression of MDM2 [14]: enhanced the expression of MDM2
- expression of canonical p53 targets p21 and NOXA [14]: upregulated expression of p21 and NOXA
- p53 mRNA level [14]: increase in the p53 mRNA level
- levels of uncleaved caspase 3, uncleaved PARP1 and cleaved-PARP1 [15]: significant decrease in the levels of uncleaved caspase 3 and PARP1
- sensitivity of cell proliferation (in words) [23]: markedly reduced sensitivity
- mutant p53 expression (western blot) [16]: differential decrease in the expression of mutant p53
- logP at 18 h [24]: 5.17

Structure (SMILES): S=C=NCCc1ccccc1 [PEITC, Phenethyl isothiocyanate, reference compound]
- inhibition of cell proliferation / sensitivity (in words) [18]: considerably less sensitive
- levels of uncleaved PARP1 and cleaved-PARP1 [4]: significant decrease in the levels of uncleaved PARP1 and accumulation of cleaved-PARP1
- mutant p53 expression (western blot) [8]: significant decrease
- estimated half-life [25]: ~ 2.4 h
- levels of uncleaved caspase 3, uncleaved PARP1 and cleaved-PARP1 [11]: significant decrease in the levels of uncleaved caspase 3 and accumulation of cleaved-PARP1 fragments
- WT p53 expression (western blot) [12]: increase in p53 levels
- levels of uncleaved caspase 3, uncleaved PARP1 and cleaved-PARP1 [15]: significant decrease in the levels of uncleaved caspase 3 and accumulation of cleaved-PARP1 fragments
- mutant p53 expression (western blot) [16]: significant decrease
- logP at 18 h [24]: 3.5
